An excerpt weighted towards active compounds, which were near 1.2% of everything screened.
Tn7 DDE FP – disrupts Tn7 cyclic peptide binding to fibrin D-Dimer-E complex; inhibition, % at 8.3 µM; FP displacement of FITC-Tn7 peptide from fibrin DD(E); 0% = median of compound wells per plate; 0.13% of 370,000 active;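 active means inhibition above the mean of compounds falling within the control limits plus 3 SD of them, cut at about 14% in these data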
Target sequence (P02675 whole entry, looked up): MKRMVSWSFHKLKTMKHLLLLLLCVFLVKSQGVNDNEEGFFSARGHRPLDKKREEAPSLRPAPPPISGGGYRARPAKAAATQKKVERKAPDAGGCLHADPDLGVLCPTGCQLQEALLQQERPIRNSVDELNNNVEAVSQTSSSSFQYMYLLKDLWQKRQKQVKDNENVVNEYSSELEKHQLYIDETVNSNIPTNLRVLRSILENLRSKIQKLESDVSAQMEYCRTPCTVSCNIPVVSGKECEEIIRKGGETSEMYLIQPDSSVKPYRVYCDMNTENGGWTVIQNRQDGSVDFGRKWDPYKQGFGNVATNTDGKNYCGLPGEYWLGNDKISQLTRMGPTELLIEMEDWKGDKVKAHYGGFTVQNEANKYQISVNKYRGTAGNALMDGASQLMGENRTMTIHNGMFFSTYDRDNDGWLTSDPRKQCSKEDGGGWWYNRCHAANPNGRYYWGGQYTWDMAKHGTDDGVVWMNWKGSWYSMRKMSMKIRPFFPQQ
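Assay system: human fibrin DD(E). Input: DD(E) 2 µM final. Medium: Tris buffer with calcium and detergent, pH 7.8. Compound dosing: single point at 8.3 µM. Timing: 10 min plus 3 h, room temperature. Technique: fluorescence polarization of the labelled Tn7 tracer. Read-out: percent inhibition. Replicates: singlicate testing.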
CRFBP-R2 agonist – CRF-BP/CRF-R2 complex agonism; HEK293 CRF-R2/CRF-BP, calcium dye fluorescence (FLIPR); percent of saturating CRF peptide response; activation, % at 13.2 µM; 0.46% of 350,000 active; AID 588473;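 active means activation of at least 50%, plus an integration ratio under a set limit after plate pattern correction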
Tn6 DDE FP – inhibitors of Tn6 peptide binding to human fibrin DD(E); Fibrin DD(E) TRITC-Tn6 fluorescence polarization displacement; inhibition, % at 8.3 µM; 0.21% of 370,000 active; AID 720509;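 active means inhibition above a per-campaign cutoff: mean of compounds within control limits plus 3 SD, cut at about 15% in these data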
CRFBP-R2 block – antagonists of CRF-binding protein/CRF-R2 receptor complex; HEK293 CRF-R2/CRF-BP, CRF-induced calcium fluorescence; inhibition, % at 11.8 µM; 0.59% of 350,000 active; AID 588475;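 active means inhibition of the ligand-induced calcium signal above about 50% at the single tested concentration, limit read from the data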
Hits are given with their value; 0 = inactive; - = not tested or not shown; + = active, no number.

SMILES	Tn7 DDE FP	CRFBP-R2 agonist	Tn6 DDE FP	CRFBP-R2 block
COc1cccc(NC(=O)COC(=O)CCS(=O)(=O)c2ccc(C)cc2)c1	0	0	0	0
COC(=O)[C@H](CC(C)C)N1Cc2nnn(Cc3ccccc3)c2-c2ccccc2S1(=O)=O	0	-	0	-
CN(c1ccccc1)c1ccc(/C=C/[N+](=O)[O-])cc1	0	75	0	0
CN(C)c1ccc(C=C2SC(=S)NC2=O)cc1	0	132	0	0
CCOc1ccc(NS(=O)(=O)c2ccc(C(=O)NCC3(N4CCCCC4)CCCCC3)cc2)cc1	0	62	0	0
CN(CCO)c1cccc2c1S(=O)(=O)N(Cc1cn(Cc3cccc(F)c3)nn1)Cc1ccccc1O2	0	-	0	-
Cc1ccc(CC(=O)NC2CCN(C)CC2)cc1	0	0	0	0
C/C(=N\NC(=O)c1ccc(NS(=O)(=O)c2cccs2)cc1)c1ccccc1	0	0	0	58
CCCCn1c(N)c(N(CC)C(=O)C2COc3ccccc3O2)c(=O)[nH]c1=O (stereo not drawn)	0	0	0	0
CC(C)C[C@@H]1NC(=O)[C@H]2C[C@@]3(C)c4ccccc4N[C@H]3N2C1=O	0	-	0	-
CCOC(=O)CC[C@H]1CC[C@]2(CCCN(C(=O)c3cccnc3)C2)O1	0	-	0	-
CC(C)OC(=O)N(C)C[C@@H]1OCc2ccccc2-c2c(n(C)c3ccccc23)C(=O)N([C@@H](C)CO)C[C@H]1C	0	0	0	0
Cc1nn(-c2ccccc2)c(Cl)c1CN(C(=O)CCl)c1ccc(Cl)cc1	0	0	0	78
CCc1oc2ccccc2c1C(=O)c1cc(Br)c(O)c(Br)c1	0	0	0	55
COc1ccc(OC)c(NC(=O)c2nc(S(=O)(=O)Cc3ccccc3)ncc2Cl)c1	0	0	0	62
CCOc1ccc(C2C(C#N)=C(N)N3C(=C2C#N)Sc2ccccc23)cc1 (stereo not drawn)	-	93	-	0
Cn1c(=O)c(C#N)c(-c2ccc(F)cc2)c2cc(C(=O)c3cc(Cl)cc(Cl)c3O)cnc21	0	0	0	53
COc1ccccc1N1CCN(CC(=O)c2c[nH]c3ccccc23)CC1	0	0	0	0
COc1ccc(-n2c(O)c(/C=N/Nc3nc(C)cc(C)n3)c3ccccc3c2=O)cc1OC	0	0	0	0
COc1cc(C(=O)NCC(=O)NNC(=O)C2COc3ccccc3O2)cc(OC)c1OC (stereo not drawn)	0	0	0	0
C=CCn1c(-c2ccc(OC)cc2)nc2ccccc21	0	154	0	0
CC(C)CSC1=NSC2=NC(=O)/C(=C\c3coc4ccccc4c3=O)C(=N)N12	0	314	0	0
CCc1occc(=O)c1Oc1cc(NN2CCCCC2)c([N+](=O)[O-])cc1[N+](=O)[O-]	0	0	0	0
Cc1noc(C)c1NC(=O)N(C)C[C@H]1Oc2c(NC(=O)Nc3ccccc3)cccc2C(=O)N([C@H](C)CO)C[C@@H]1C	0	0	0	0
C=CCNC(=O)CN(Cc1ccccc1)S(=O)(=O)c1ccc(C)cc1	0	0	0	0
SMILES	Tn7 DDE FP	CRFBP-R2 agonist	Tn6 DDE FP	CRFBP-R2 block
Cc1noc(C(F)(F)F)c1C(=O)NNC(=O)c1cccc(C(F)(F)F)c1	0	0	0	114
CC(=O)N1CC[n+]2c(-c3ccc(Cl)cc3Cl)csc21	0	0	0	0
Clc1ccc(-c2ccc(C=Nc3ccc(N4CCOCC4)cc3)o2)c(Cl)c1	0	210	0	0
CCN(CC(=O)Nc1ccc(OC)cc1)C(=O)c1cc(S(=O)(=O)N2CCOCC2)ccc1N1CCCC1	0	0	0	70
COC[C@H]1CCCN1c1ccc2c(c1)O[C@H]1CCN(C1)S2(=O)=O	0	-	0	-
Cc1cc(S(=O)(=O)Nc2ccc(C(=O)NCC3(N4CCCCC4)CCCCC3)cc2)ccc1F	0	0	0	0
C=CCN(c1ccccc1)S(=O)(=O)c1cccc(C(=O)O)c1	0	0	0	98
Cc1ccc(-c2c[n+](CC(=O)Nc3nc(-c4ccc(F)cc4)cs3)c3n2CCC3)cc1	0	0	0	63
O=C(c1ccc2c(c1)OCO2)C1CCCN(Cc2cc(F)ccc2-n2cccn2)C1 (stereo not drawn)	0	56	0	0
CN(C)c1ccc(N=Nc2ccc(S(N)(=O)=O)cc2)cc1	0	0	0	0
CC1(C)Cc2c(c(-c3ccco3)nc3sc4c(NCCO)ncnc4c23)CO1	0	0	0	0
O=C(NCc1ccc(F)cc1)c1cc(C2CCCCN2C(=O)CCc2ccccc2)on1 (stereo not drawn)	0	-	0	-
Cc1ccc(SCc2cc(=O)[nH]c(SCC(=O)Nc3cc(Cl)ccc3Cl)n2)cc1	0	0	0	68
N#C/C(=C\C=C\c1ccccc1[N+](=O)[O-])C(=O)NC1CCCCC1	-	0	-	0
CC(COc1cccc(C#N)c1)CN1CCC(C(O)(c2ccccc2)c2ccccc2)CC1 (stereo not drawn)	0	-	0	-
COc1ccc(N=C2NC(=O)S/C2=C\c2ccc(N(C)C)cc2)cc1	0	98	0	0
Cc1cc(C)c(NC(=O)COC(=O)c2cccc3c2C(=O)c2ccccc2C3=O)c(C)c1	0	0	0	0
Cc1ccc(C(=O)C=Cc2cccc(C)c2)cc1	0	0	0	59
Cc1ccc(CN2CCC(C)(Oc3cccc(Cl)c3)C2)cc1 (stereo not drawn)	0	-	0	-
COc1ccc(-n2c(SCc3ccc([N+](=O)[O-])cc3)nnc2-c2ccco2)cc1	0	-	0	-
C=CCN1[C@@H](C)COc2cccc(N3CCSCC3)c2S1(=O)=O	0	-	0	-
COc1cc(C=NN=c2sc3ccccc3n2C)ccc1OCCO	0	-	0	-
CCc1ccc(OCCOCC(O)CNC(C)(C)C)cc1 (stereo not drawn)	0	58	0	0
CCn1c(COc2ccccc2C)nc2ccccc21	0	73	0	0
CCCn1nc(-c2ccccc2)c2nc3ccccc3nc21	0	106	0	0
SMILES	Tn7 DDE FP	CRFBP-R2 agonist	Tn6 DDE FP	CRFBP-R2 block
COc1ccc(C(=O)NCC(=O)N2CCN(C(=O)c3ccco3)CC2)cc1OC	0	0	0	0
Cc1cccc(C(=O)NC(=S)NNC(=O)COc2c(C)cccc2C)c1	0	167	0	0
COc1ccc(S(=O)(=O)N(C)CC(=O)NC2CCCCC2)cc1OC	0	0	0	51
CC(C)CN1C(=O)C[C@]2(C(=O)N(C)c3ccc(NS(=O)(=O)C4CC4)cc32)C1c1ccccc1 (stereo partly drawn)	0	-	0	-
CC(C)CNc1cccc2c1S(=O)(=O)N(Cc1cn(Cc3ccc(C(F)(F)F)cc3)nn1)Cc1ccccc1O2	0	-	0	-
O=c1c(O)c(-c2cccs2)oc2ccc(Cl)cc12	0	267	0	0
O=C(C1CCC1)N1CCCc2cc(S(=O)(=O)N3CCN(c4ccccc4)CC3)ccc21	0	0	0	0
C[n+]1c2cc(N)ccc2cc2ccc(N)cc21	0	225	0	0
COc1ccc([N+](=O)[O-])cc1NCc1ccccc1	0	0	0	98
O=C(COC(=O)c1ccccc1NC(=O)c1ccccc1)c1ccc([N+](=O)[O-])cc1	0	0	0	0
CC1=CC2C3C(=O)N(c4ccccc4)C(=O)C3C1C(=O)C2(O)C(C)C (stereo not drawn)	0	-	0	-
COc1ccc(C(=O)NCC(=O)N2CCN(C(=O)c3ccco3)CC2)cc1	0	316	0	0
CC(C)N1Cc2nnn(Cc3ccc(F)cc3)c2-c2cc(F)ccc2S1(=O)=O	0	-	0	-
